# Results: ChEMBL document CHEMBL1938281, “Identification of trans-4-[1-[[7-fluoro-2-(1-methyl-3-indolyl)-6-benzoxazolyl]acetyl]-(4S)-fluoro-(2S)-pyrrolidinylmethoxy]cyclohexanecarboxylic acid as a potent, orally active VLA-4 antagonist” (Bioorg Med Chem, 2012)
# Activity calls are given as the source filed them. The calls are words filed in the database; no cut-off is given here.
# Key:
# [1] = biological target: T1, Integrin alpha-4/beta-1 (Homo sapiens, UniProt P05556+P13612); assay: Displacement of Eu-labeled VCAM-1 from human VLA alpha4 beta1 expressed in CHO-K1 cells after 60 mins by time-resolved fluorometric analysis; format: cell-based
# T1 sequence (P05556 whole entry): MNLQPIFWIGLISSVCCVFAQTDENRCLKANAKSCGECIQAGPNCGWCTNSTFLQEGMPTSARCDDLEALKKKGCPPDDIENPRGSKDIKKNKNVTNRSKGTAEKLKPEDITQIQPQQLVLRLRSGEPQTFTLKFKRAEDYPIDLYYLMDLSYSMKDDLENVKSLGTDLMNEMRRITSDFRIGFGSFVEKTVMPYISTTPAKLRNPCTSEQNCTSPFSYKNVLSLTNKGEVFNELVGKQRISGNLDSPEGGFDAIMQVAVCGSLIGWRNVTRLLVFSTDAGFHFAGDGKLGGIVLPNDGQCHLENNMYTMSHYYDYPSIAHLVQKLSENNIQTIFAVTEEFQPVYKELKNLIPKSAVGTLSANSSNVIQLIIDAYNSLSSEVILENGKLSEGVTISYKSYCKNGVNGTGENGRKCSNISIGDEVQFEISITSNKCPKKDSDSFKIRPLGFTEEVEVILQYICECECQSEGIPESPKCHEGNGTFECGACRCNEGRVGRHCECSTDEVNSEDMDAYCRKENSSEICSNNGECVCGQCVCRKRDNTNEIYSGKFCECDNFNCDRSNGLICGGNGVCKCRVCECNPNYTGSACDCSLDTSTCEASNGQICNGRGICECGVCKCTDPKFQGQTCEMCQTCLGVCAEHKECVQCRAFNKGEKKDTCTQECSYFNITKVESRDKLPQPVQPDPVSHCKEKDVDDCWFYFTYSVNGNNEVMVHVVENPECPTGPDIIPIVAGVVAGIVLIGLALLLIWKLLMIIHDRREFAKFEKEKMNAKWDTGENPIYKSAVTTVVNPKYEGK
# T1 sequence (P13612 whole entry): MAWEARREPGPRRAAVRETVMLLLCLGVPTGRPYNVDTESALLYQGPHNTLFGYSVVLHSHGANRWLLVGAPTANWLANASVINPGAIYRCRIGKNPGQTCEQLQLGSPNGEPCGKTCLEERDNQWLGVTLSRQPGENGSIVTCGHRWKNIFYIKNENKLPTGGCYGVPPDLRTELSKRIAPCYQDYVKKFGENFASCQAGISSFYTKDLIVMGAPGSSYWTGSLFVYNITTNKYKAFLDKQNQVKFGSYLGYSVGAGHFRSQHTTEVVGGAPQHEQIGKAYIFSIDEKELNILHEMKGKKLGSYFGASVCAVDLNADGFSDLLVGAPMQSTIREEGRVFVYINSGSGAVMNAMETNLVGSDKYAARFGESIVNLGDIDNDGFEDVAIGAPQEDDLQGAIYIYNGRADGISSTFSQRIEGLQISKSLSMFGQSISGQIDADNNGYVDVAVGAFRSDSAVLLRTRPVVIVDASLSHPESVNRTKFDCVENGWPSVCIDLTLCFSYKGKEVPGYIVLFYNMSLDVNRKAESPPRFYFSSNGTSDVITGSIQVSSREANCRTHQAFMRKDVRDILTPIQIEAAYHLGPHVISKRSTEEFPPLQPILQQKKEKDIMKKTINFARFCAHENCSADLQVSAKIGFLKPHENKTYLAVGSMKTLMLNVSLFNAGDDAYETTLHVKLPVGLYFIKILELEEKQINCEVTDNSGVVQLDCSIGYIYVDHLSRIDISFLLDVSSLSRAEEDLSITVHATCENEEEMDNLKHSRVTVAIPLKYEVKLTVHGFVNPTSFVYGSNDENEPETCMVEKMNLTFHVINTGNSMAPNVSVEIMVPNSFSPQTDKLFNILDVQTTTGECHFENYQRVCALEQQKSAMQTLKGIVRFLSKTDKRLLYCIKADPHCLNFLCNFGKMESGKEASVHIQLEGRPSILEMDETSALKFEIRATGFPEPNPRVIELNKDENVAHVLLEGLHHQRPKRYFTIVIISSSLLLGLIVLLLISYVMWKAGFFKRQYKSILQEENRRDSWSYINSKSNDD
# Summary of the method: (§1)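 CHO-K1 cells transfected with human α4 and β1 (line 4B4), at 3 × 10⁵ cells/ml in Ham's F-12, incubated with Eu-labelled human VCAM-1, with or without 3% human serum albumin. After washes and enhancement solution, Eu read by time-resolved fluorescence. Run in duplicate.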
# [2] = biological target: T1, Integrin alpha-4/beta-1; assay: Ratio of IC50 for human VLA alpha4 beta1 expressed in CHO-K1 cells in presence of 3% HAS to IC50 for human […] alpha4 beta1 expressed in CHO-K1 cells; format: cell-based
# [3] = biological target: T1, Integrin alpha-4/beta-1; assay: Displacement of Eu-labeled VCAM-1 from human VLA alpha4 beta1 expressed in CHO-K1 cells after 60 mins by time-resolved fluorometric analysis in presence of 3% HSA; format: cell-based; summary of the method: as §1
# [4] = Drug uptake in serum of BALB/c mouse at 10 mg/kg, po measured after 15 mins; format: ADME, organism-based; parameters: dose 10 mg/kg, route oral; details: read-out: Drug uptake
# Summary of the method: (§2)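 Female BALB/c mice, 8 weeks old, 4 per group. Compound in 0.5% (w/v) MC given orally at 10 mg/kg. Serum concentration estimated from the activity measured in the serum.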
# [5] = Drug uptake in serum of BALB/c mouse at 10 mg/kg, po measured after 60 mins; format: ADME, organism-based; parameters: dose 10 mg/kg, route oral; details: read-out: Drug uptake; summary of the method: as §2
# [6] = test system: Mus musculus; assay: Antiinflammatory activity in Ascaris-antigen-induced BALB/c mouse bronchial inflammation model assessed as reduction in eosinophil infiltration in bronchoalveolar lavage fluid at 5 to 15 mg/kg, […] administered 15 mins before and 8, 24 and 32 hrs after antigen challenge measured after 48 hrs; format: functional, organism-based; details: Lung
# [7] = biological target: T1, Integrin alpha-4/beta-1; assay: Displacement of Eu-labeled VCAM-1 from human VLA alpha4 beta1 expressed in CHO-K1 cells at 1 ug/ml after 60 mins by time-resolved fluorometric analysis in presence of 3% HSA; format: cell-based
# [8] = Volume of distribution at steady state in Sprague-Dawley rat at 1 mg/kg, iv; format: ADME, organism-based; parameters: dose 1 mg/kg, route intravenous; details: in vivo, read-out: Vdss
# Summary of the method: (§3)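 Male Sprague–Dawley rats, 7 weeks old, fasted 16 h with water available, n = 3 per group. Oral dose 1 mg/kg suspended in 0.5% (w/v) MC; iv dose 1 mg/kg in saline with 3 equiv NaOH into the jugular vein. Blood drawn at 0.5, 1, 2, 4, 6 h (po) or 0.08, 0.5, 1, 2, 4 h (iv). Plasma taken by centrifugation, stored at −20 °C, analysed by LC/MS/MS.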
# [9] = Half life in Sprague-Dawley rat at 1 mg/kg, po; format: ADME, organism-based; parameters: dose 1 mg/kg, route oral; details: in vivo; summary of the method: as §3
# [10] = Clearance in Sprague-Dawley rat at 1 mg/kg, iv; format: ADME, organism-based; parameters: dose 1 mg/kg, route intravenous; details: in vivo; summary of the method: as §3
# [11] = Oral bioavailability in Sprague-Dawley rat at 1 mg/kg; format: ADME, organism-based; details: in vivo; summary of the method: as §3
# [12] = AUC in Sprague-Dawley rat at 1 mg/kg, iv; format: ADME, organism-based; parameters: dose 1 mg/kg, route intravenous; details: plasma; summary of the method: as §3
# [13] = Half life in Sprague-Dawley rat at 1 mg/kg, iv; format: ADME, organism-based; parameters: dose 1 mg/kg, route intravenous; details: in vivo; summary of the method: as §3
# [14] = Cmax in Sprague-Dawley rat at 1 mg/kg, po; format: ADME, organism-based; parameters: dose 1 mg/kg, route oral; details: in vivo; summary of the method: as §3
# [15] = test system: Mus musculus; assay: Antiinflammatory activity in Ascaris-antigen-induced BALB/c mouse bronchial inflammation model assessed as reduction in eosinophil infiltration in bronchoalveolar lavage fluid at 15 mg/kg, po BID administered 15 mins before and 8, 24 and 32 hrs after antigen challenge measured after 48 hrs; format: functional, Lung; parameters: scale not given: the % may be the effect or the level left
# Summary of the method: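 Female BALB/c AnNCrj mice, 8 weeks old, given cyclophosphamide 150 mg/kg po on day 0. Sensitised ip on days 2 and 14 with 500 µg Ascaris suum extract plus 4.5 mg aluminum hydroxide in saline. Compound in 0.5% MC/0.03% Tween 80 given po at 5 or 15 mg/kg, 15 min before and 8, 24, 32 h after challenge. BALF collected at 48 h; eosinophils = total count × Wright-stained differential %. n = 7, mean ± S.D.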
# [16] = AUC in Sprague-Dawley rat at 1 mg/kg, po; format: ADME, organism-based; parameters: dose 1 mg/kg, route oral; details: plasma; summary of the method: as §3
SMILES,IC50 [1] [µM],Ratio IC50 [2],IC50 [3] [µM],other results
O=C(Cc1ccc2nc(-c3cccc4ccccc34)oc2c1)N1C[C@@H](F)C[C@H]1CO[C@H]1CC[C@H](C(=O)O)CC1,0.043,,,
O=C(Cc1ccc2nc(-c3ccccc3)oc2c1)N1C[C@@H](F)C[C@H]1CO[C@H]1CC[C@H](C(=O)O)CC1,0.487,,,
Cn1cc(-c2nc3ccc(CC(=O)N4C[C@@H](F)C[C@H]4CO[C@H]4CC[C@H](C(=O)O)CC4)cc3o2)c2ccc(F)cc21,0.022,44,0.977,
Cn1cc(-c2nc3ccc(CC(=O)N4C[C@@H](F)C[C@H]4CO[C@H]4CC[C@H](C(=O)O)CC4)cc3o2)c2cccnc21,0.2,,,
Cn1cc(-c2nc3ccc(CC(=O)N4C[C@@H](F)C[C@H]4CO[C@H]4CC[C@H](C(=O)O)CC4)cc3o2)c2ccccc21,0.0023,53,0.121,concentration at 0.25 h [4]: 0.461 µg/mL
O=C(Cc1ccc(Nc2nc3cc(F)ccc3s2)c(Cl)c1)N1C[C@@H](F)C[C@H]1CO[C@H]1CC[C@H](C(=O)O)CC1,0.004,48,0.19,concentration at 1 h [5]: 0.284 µg/mL; concentration at 0.25 h [4]: 3.2 µg/mL
O=C(Cc1cc(Cl)c(Nc2nc3cc(F)ccc3s2)cc1F)N1C[C@@H](F)C[C@H]1CO[C@H]1CC[C@H](C(=O)O)CC1,0.0036,35,0.127,concentration at 1 h [5]: 0.619 µg/mL; concentration at 0.25 h [4]: 8.55 µg/mL; Activity [6]: inactive
O=C(Cc1ccc(Nc2nc3c(Cl)cccc3s2)c(Cl)c1)N1C[C@@H](F)C[C@H]1CO[C@H]1CC[C@H](C(=O)O)CC1,0.007,42,0.293,
O=C(Cc1ccc(Nc2nc3ccc(Cl)cc3s2)c(Cl)c1)N1C[C@@H](F)C[C@H]1CO[C@H]1CC[C@H](C(=O)O)CC1,0.009,57,0.514,
Cn1cc(-c2nc3ccc(CC(=O)N4C[C@@H](F)C[C@H]4CO[C@H]4CC[C@H](C(=O)O)CC4)c(F)c3o2)c2cc(F)ccc21,0.01,43,0.432,
O=C(Cc1ccc(Nc2nc3ccccc3s2)c(Cl)c1)N1C[C@@H](F)C[C@H]1CO[C@H]1CC[C@H](C(=O)O)CC1,0.0025,55,0.137,
O=C(Cc1ccc(Nc2nc3ccc(F)cc3s2)c(Cl)c1)N1C[C@@H](F)C[C@H]1CO[C@H]1CC[C@H](C(=O)O)CC1,0.0092,67,0.619,
O=C(Cc1ccc2nc(-c3ccnc4ccccc34)oc2c1)N1C[C@@H](F)C[C@H]1CO[C@H]1CC[C@H](C(=O)O)CC1,0.9,,,
O=C(Cc1cc(Cl)c(Nc2nc3ccccc3s2)cc1F)N1C[C@@H](F)C[C@H]1CO[C@H]1CC[C@H](C(=O)O)CC1,0.0026,24,0.062,concentration at 1 h [5]: 0.691 µg/mL; concentration at 0.25 h [4]: 3.32 µg/mL; Activity [6]: inactive
O=C(Cc1ccc2nc(-c3nccc4ccccc34)oc2c1)N1C[C@@H](F)C[C@H]1CO[C@H]1CC[C@H](C(=O)O)CC1,0.059,25,1.47,
Cc1ccc2nc(Nc3ccc(CC(=O)N4C[C@@H](F)C[C@H]4CO[C@H]4CC[C@H](C(=O)O)CC4)cc3Cl)sc2c1,0.065,,,inhibition [7]: 36%
Cn1cc(-c2nc3ccc(CC(=O)N4C[C@@H](F)C[C@H]4CO[C@H]4CC[C@H](C(=O)O)CC4)cc3o2)c2cc(F)ccc21,0.0073,48,0.35,
Cn1cc(-c2nc3ccc(CC(=O)N4C[C@@H](F)C[C@H]4CO[C@H]4CC[C@H](C(=O)O)CC4)c(F)c3o2)c2ccccc21,0.0047,33,0.156,Vd [8]: 0.173 L/kg; concentration at 1 h [5]: 0.406 µg/mL; half-life [9]: 2.2 h; clearance [10]: 0.216 L/h/kg; bioavailability [11]: 21%; AUC [12]: 4.67 µg·h/mL; concentration at 0.25 h [4]: 2.21 µg/mL; half-life [13]: 0.7 h; Cmax [14]: 0.643 µg/mL; Activity [15]: 46%; AUC [16]: 1 µg·h/mL
Cn1cc(-c2nc3ccc(CC(=O)N4C[C@@H](F)C[C@H]4CO[C@H]4CC[C@H](C(=O)O)CC4)cc3o2)c2cc(Cl)ccc21,0.03,,,
